≈ marks a conversion by molar mass, not a printed value.
Assays:
Staphylococcus aureus [1] = experiment: Antibacterial activity against methicillin-resistant Staphylococcus aureus SAU1009; assay type: functional
How it was run: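 MIC against MRSA strain SAU1009.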

Staphylococcus aureus [2] = experiment: Antibacterial activity against Staphylococcus aureus in po dosed mouse septicemia model; assay type: functional

Compound | MIC (Staphylococcus aureus [1]) [µg/mL] | ED50 (Staphylococcus aureus [2]) [mg/kg]
Cn1nnc(-c2ccc(-c3ccc(N4C[C@H](CO)OC4=O)c(F)c3F)cn2)n1 | 1 (≈ 2.58 µM) | –
CC(=O)NC[C@H]1CN(c2cc(F)c(N3C=CC(=O)CC3)c(F)c2F)C(=O)O1 | 2 (≈ 5.22 µM) | > 20
